According to the array DNA melting data of Ke et al. (doi:10.1101/2024.01.08.574731):

Key:
[1] = folding enthalpy; higher = less favourable; fluorescence melt of hairpins on a sequencing array, two-state fit; conditions: sodium 0.088 M
Method in brief: (§1)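 Bootstrapped two-state fits yielded melting temperature and folding enthalpy for library hairpins. Cy3 fluorescence, with annealed Cy3 and quencher oligos, was imaged on a sequenced MiSeq flow cell in 50 mM Na-HEPES pH 8.0, 25 mM NaCl in 2.5 °C steps up to 60 °C, and normalised to pre-quench Cy3 and to control constructs. Four replicates were combined by inverse variance, and fitted temperatures were raised by 9.35 °C to match UV melts.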

[2] = melting temperature; fluorescence melt of hairpins on a sequencing array, two-state fit, raised by 9.35 °C to match UV melts; conditions: sodium 0.088 M
Method in brief: as §1

| Sequence | folding enthalpy [1] | Tm [2] |
| --- | --- | --- |
| GCTACCGAAAGGTCGAGC ((((((....)))..))) | -16.3 kcal/mol | 37 °C |
| GCTACCGAAAGGTTAAGC ((((((....)))..))) | -19.6 kcal/mol | 39.4 °C |
| GCTACCGAAAGGTTCAGC ((((((....)))..))) | -16.3 kcal/mol | 35.5 °C |
| GCTACCGAAAGGTTTAGC ((((((....)))..))) | -17.6 kcal/mol | 38.5 °C |
| GCTACCGGAAACGGCAGC (((.(((....))).))) | -38.7 kcal/mol | 51.8 °C |
| GCTACGCGAAAGCATAGC ((((.((....)).)))) | -28 kcal/mol | 53.9 °C |
| GCTACGCGAAAGCATCGC ((.(.((....)).).)) | -9.49 kcal/mol | 30.7 °C |
| GCTACGCGAAAGCGCCGC ((..(((....)))..)) | -10.9 kcal/mol | 36.8 °C |
| GCTACGCGAAAGCGGCGC ((..(((....)))..)) | -19.6 kcal/mol | 60.5 °C |
| GCTACGCGAAAGCGGTGC ((..(((....)))..)) | -16 kcal/mol | 56 °C |
| GCTACGCGAAAGCTTAGC ((((.((....)).)))) | -20.8 kcal/mol | 55.4 °C |
| GCTACGCGAAAGCTTCGC ((.(.((....)).).)) | -10.3 kcal/mol | 37.6 °C |
| GCTACGGGAAACCATAGC ((((.((....)).)))) | -31 kcal/mol | 39.4 °C |
| GCTACGGGAAACCGCAGC (((.(((....))).))) | -41.7 kcal/mol | 49.7 °C |
| GCTACGGGAAACCGTAAC (.(((((....))))).) | -13.7 kcal/mol | 36.1 °C |
| GCTACTCGAAAGAGAGC (((.(((....)))))) | -25.4 kcal/mol | 44.8 °C |
| GCTAGAACGAAAGTTAGC (((..(((....)))))) | -26.6 kcal/mol | 38.3 °C |
| GCTAGAGGAAACTCTAGC (((((((....))))))) | -44 kcal/mol | 58.5 °C |
| GCTAGATCGAAAGATAGC (((..(((....)))))) | -19.4 kcal/mol | 36.4 °C |
| GCTAGCCGAAAGGCCAGC (((.(((....))).))) | -20.8 kcal/mol | 54.3 °C |
| GCTAGCGAAAGCTATAGC ((((((....)))..))) | -18.5 kcal/mol | 46.5 °C |
| GCTAGCGAAAGCTCCAGC ((((((....)))..))) | -10.8 kcal/mol | 33.1 °C |
| GCTAGCGAAAGCTGAAGC ((((((....)))..))) | -15 kcal/mol | 43.1 °C |

| Sequence | folding enthalpy [1] | Tm [2] |
| --- | --- | --- |
| GCTAGCGAAAGCTGAGC ((((((....))).))) | -28.5 kcal/mol | 49.9 °C |
| GCTAGCGAAAGCTGGAGC ((((((....)))..))) | -14.1 kcal/mol | 43.2 °C |
| GCTAGCGAAAGCTTAAGC ((((((....)))..))) | -16.9 kcal/mol | 43.2 °C |
| GCTAGCGGAAACGTTAGC ((((.((....)).)))) | -34.1 kcal/mol | 51.3 °C |
| GCTAGGCCGAAAGGCAGC (((..(((....)))))) | -15.1 kcal/mol | 47.8 °C |
| GCTAGGCGAAAGCCTGGC ((.((((....)))).)) | -21.1 kcal/mol | 68.2 °C |
| GCTAGGCGAAAGCGTTGC ((.(.((....)).).)) | -21.9 kcal/mol | 42 °C |
| GCTAGGCGAAAGCTAAGC (((..((....))..))) | -18.6 kcal/mol | 48.7 °C |
| GCTAGGGGAAACCCTAGC (((((((....))))))) | -44.2 kcal/mol | 65.9 °C |
| GCTAGTACGAAAGTAAGC (((..(((....)))))) | -14.7 kcal/mol | 28.2 °C |
| GCTATCGAAAGATACAGC ((((((....)))..))) | -20.8 kcal/mol | 32.6 °C |
| GCTATCGAAAGATAGC ((((((....)))))) | -39 kcal/mol | 66.4 °C |
| GCTATCGAAAGATGAAGC ((((((....)))..))) | -16.2 kcal/mol | 32.8 °C |
| GCTATGCGAAAGCAAGC (((.(((....)))))) | -17.5 kcal/mol | 51.7 °C |
| GCTATGCGAAAGCACTGC ((..(((....)))..)) | -15.3 kcal/mol | 36.3 °C |
| GCTATGCGAAAGCAGCGC ((..(((....)))..)) | -18.9 kcal/mol | 54.2 °C |
| GCTATGCGAAAGCATGGC ((.((((....)))).)) | -32 kcal/mol | 65 °C |
| GCTATGCGAAAGCCTAGC ((((.((....)).)))) | -28.8 kcal/mol | 52.4 °C |
| GCTATGCGAAAGCGTCGC ((.(.((....)).).)) | -18.1 kcal/mol | 43.2 °C |
| GCTATGCGAAAGCGTGGC ((.(.((....)).).)) | -26.1 kcal/mol | 53.5 °C |
| GCTATGCGAAAGCGTTGC ((.(.((....)).).)) | -22.9 kcal/mol | 48.9 °C |
| GCTATGCGAAAGCTTCGC ((.(.((....)).).)) | -14.2 kcal/mol | 41.5 °C |
| GCTATGGGAAACCACAGC (((.(((....))).))) | -23.7 kcal/mol | 38.6 °C |

| Sequence | folding enthalpy [1] | Tm [2] |
| --- | --- | --- |
| GCTATTACGAAAGTAAGC (((..(((....)))))) | -13.6 kcal/mol | 30 °C |
| GCTATTCGAAAGAAAGC (((.(((....)))))) | -20.1 kcal/mol | 32.1 °C |
| GCTATTCGAAAGAACAGC (((.(((....))).))) | -29.6 kcal/mol | 40.4 °C |
| GCTATTGGAAACGATAGC (((((.(....).))))) | -32.4 kcal/mol | 44.8 °C |
| GCTCAACGAAAGTTTAGC (((.(((....))).))) | -28.2 kcal/mol | 44.5 °C |
| GCTCAAGGAAACCTGAGC (((((.(....).))))) | -35.4 kcal/mol | 46.9 °C |
| GCTCACACGAAAGTGAGC (((..(((....)))))) | -32 kcal/mol | 60.5 °C |
| GCTCACGAAAGTGAAAGC ((((((....)))..))) | -21 kcal/mol | 48.9 °C |
| GCTCACGAAAGTGAAGC ((((((....))).))) | -29 kcal/mol | 56 °C |
| GCTCACGAAAGTGGGAGC ((((((....)))..))) | -20.1 kcal/mol | 49.9 °C |
| GCTCACGAAAGTGTAAGC ((((((....)))..))) | -19 kcal/mol | 45.4 °C |
| GCTCACGAAAGTGTAGC ((((((....))).))) | -24.6 kcal/mol | 51.5 °C |
| GCTCACGGAAACGCAAGC (((..((....))..))) | -8.31 kcal/mol | 26.8 °C |
| GCTCAGAAATGAGC (((((....))))) | -26.8 kcal/mol | 55.4 °C |
| GCTCAGACGAAAGTCAGC (((..(((....)))))) | -15.5 kcal/mol | 41 °C |
| GCTCAGCGAAAGCCGAGC ((((.((....)).)))) | -28.1 kcal/mol | 63.5 °C |
| GCTCAGCGAAAGCTAGGC ((..(((....)))..)) | -15.5 kcal/mol | 44.5 °C |
| GCTCAGCGAAAGCTGCGC ((.((((....)))).)) | -24.8 kcal/mol | 59.9 °C |
| GCTCAGCGAAAGCTTGGC ((..(((....)))..)) | -18.8 kcal/mol | 39.7 °C |
| GCTCAGGCGAAAGCCAGC (((..(((....)))))) | -12.6 kcal/mol | 42.8 °C |
| GCTCAGGGAAACCCAAGC (((..((....))..))) | -12.9 kcal/mol | 33.3 °C |
| GCTCAGGGAAACCTAAGC (((.(((....))).))) | -20.6 kcal/mol | 34.1 °C |
| GCTCAGGGAAACTTGAGC (((((.(....).))))) | -33.3 kcal/mol | 48.7 °C |

| Sequence | folding enthalpy [1] | Tm [2] |
| --- | --- | --- |
| GCTCATCCGAAAGGAAGC (((..(((....)))))) | -11.2 kcal/mol | 29.8 °C |
| GCTCATCGAAAGATAGC (((.(((....)))))) | -26.3 kcal/mol | 42.3 °C |
| GCTCATCGAAAGATCAGC (((.(((....))).))) | -29.6 kcal/mol | 34.7 °C |
| GCTCATGGAAACACGAGC ((((.((....)).)))) | -38.1 kcal/mol | 42.6 °C |
| GCTCATGGAAACATGAAC (.(((((....))))).) | -18.3 kcal/mol | 35.7 °C |
| GCTCATGGAAACATGAGC (((((((....))))))) | -33 kcal/mol | 67.6 °C |
| GCTCCAGAAATGGAGC ((((((....)))))) | -32 kcal/mol | 65.8 °C |
| GCTCCAGGAAACTAGAGC ((((.((....)).)))) | -25.4 kcal/mol | 36.5 °C |
| GCTCCATCGAAAGATAGC (((..(((....)))))) | -10.7 kcal/mol | 24.6 °C |
| GCTCCCGAAAGGGACAGC ((((((....)))..))) | -12.6 kcal/mol | 44.7 °C |
| GCTCCCGAAAGGGGAAGC ((((((....)))..))) | -19.2 kcal/mol | 50 °C |
| GCTCCCGAAAGGGGTAGC ((((((....)))..))) | -18.1 kcal/mol | 48.7 °C |
| GCTCCGCGAAAGCAAAGC (((..((....))..))) | -11 kcal/mol | 31.5 °C |
| GCTCCGCGAAAGCCAAGC (((..((....))..))) | -8.28 kcal/mol | 26.1 °C |
| GCTCCGCGAAAGCGAGC (((.(((....)))))) | -20.6 kcal/mol | 61.7 °C |
| GCTCCGCGAAAGCGTCGC ((..(((....)))..)) | -15.9 kcal/mol | 35.2 °C |
| GCTCCGCGAAAGCGTGGC ((..(((....)))..)) | -15.7 kcal/mol | 50.1 °C |
| GCTCCGCGAAAGCGTTGC ((..(((....)))..)) | -14.2 kcal/mol | 40.4 °C |
| GCTCCGCGAAAGCTGTGC ((.(.((....)).).)) | -14.9 kcal/mol | 41.2 °C |
| GCTCCGGGAAACCAGAGC ((((.((....)).)))) | -31.9 kcal/mol | 47 °C |
| GCTCCGGGAAACTGGAGC (((((.(....).))))) | -45.7 kcal/mol | 60.1 °C |
| GCTCCGGGAAACTGGGGC ((.((.(....).)).)) | -33.9 kcal/mol | 48.1 °C |
